How the values were obtained:
[1] = biological target: T1, Proteasome subunit beta type-9 (Homo sapiens, UniProt P28065); experiment: Inhibition of human 20S proteasome LMP2 using Ac-PAL-AMC as fluorogenic substrate measured every minute for 1 hr by fluorescence assay
T1 sequence (P28065 whole entry): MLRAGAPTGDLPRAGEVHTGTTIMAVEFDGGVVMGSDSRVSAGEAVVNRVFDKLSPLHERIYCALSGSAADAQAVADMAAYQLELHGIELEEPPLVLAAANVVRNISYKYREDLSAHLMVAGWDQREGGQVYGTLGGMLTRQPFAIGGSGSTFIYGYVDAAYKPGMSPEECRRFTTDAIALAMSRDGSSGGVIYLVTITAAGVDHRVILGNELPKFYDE
Procedure, shortened: (§1)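 Preincubated 1 h with inhibitor at 3-10,000 nM (8 concentrations). Substrates at 100 μM: Ac-PAL-AMC (LMP2), Ac-nLPnLD-AMC (Y), Ac-ANW-AMC (LMP7). Ac-WLA-AMC (X) at 20 μM. AMC fluorescence (360/460 nm) read each minute for 1 h; 3 replicates.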

[2] = biological target: T2, Proteasome subunit beta type-8 (Homo sapiens, UniProt P28062); experiment: Inhibition of human 20S proteasome LMP7 using Ac-ANW-AMC as fluorogenic substrate measured every minute for 1 hr by fluorescence assay
T2 sequence (P28062 whole entry): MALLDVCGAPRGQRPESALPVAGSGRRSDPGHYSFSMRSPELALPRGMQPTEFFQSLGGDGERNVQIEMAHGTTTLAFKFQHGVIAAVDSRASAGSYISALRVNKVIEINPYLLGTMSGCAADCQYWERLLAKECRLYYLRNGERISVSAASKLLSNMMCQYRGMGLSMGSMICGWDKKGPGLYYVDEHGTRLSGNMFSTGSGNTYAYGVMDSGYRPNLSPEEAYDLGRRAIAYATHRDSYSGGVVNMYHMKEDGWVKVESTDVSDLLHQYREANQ
Procedure, shortened: as §1, with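 “Purified human 20S constitutive or immunoproteasome, 50 ng in 20 mM Tris-HCl, 0.5 mM EDTA, 0.035% SDS, pH 8.0. Preincubated” for “Preincubated”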

[3] = Inhibition of human 20S proteasome X using Ac-WLA-AMC as fluorogenic substrate measured every minute for 1 hr by fluorescence assay
Procedure, shortened: as §1, with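 “Purified human 20S constitutive or immunoproteasome, 50 ng in 20 mM Tris-HCl, 0.5 mM EDTA, 0.035% SDS, pH 8.0. Preincubated” for “Preincubated”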

[4] = Inhibition of human 20S proteasome Y using Ac-nLPnLD-AMC as fluorogenic substrate measured every minute for 1 hr by fluorescence assay; procedure, shortened: as §1
[5] = biological target: T1, Proteasome subunit beta type-9; experiment: Inhibition of human 20S proteasome LMP2 activity in human RPMI-8226 cells using Ac-PAL-AMC as fluorogenic substrate incubated for 72 hrs by fluorescence assay; assay type: cell-based
[6] = biological target: T1, Proteasome subunit beta type-9; experiment: Inhibition of human 20S proteasome LMP2 activity in human RPMI-8226 cells overexpressing ABCB1 using Ac-PAL-AMC as fluorogenic substrate incubated for 72 hrs by fluorescence assay; assay type: cell-based
Homo sapiens = organism: Homo sapiens; experiment: Selectivity index, ratio of IC50 for inhibition of human 20S proteasome LMP2 activity in human RPMI-8226 cells overexpressing ABCB1 to IC50 for inhibition of human 20S proteasome LMP2 activity in human RPMI-8226 cells; assay type: cell-based
Procedure, shortened: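 Carfilzomib-resistant RPMI 8226/ABCB1 line, kept drug-free for two weeks, alongside parental RPMI 8226. Cells exposed to varying inhibitor concentrations for 72 h, n=3 per concentration. Lysates (5 μg protein, pH 8.0 Tris/EDTA/0.035% SDS buffer) read with 100 μM Ac-PAL-AMC at ex 360/em 460 nm every minute for 1 h. IC50 from curve fitting, mean ± SD.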

Row | SMILES | IC50 [1] | IC50 [2] | IC50 [3] | IC50 [4] | IC50 [5] | IC50 [6] | Ratio IC50 (Homo sapiens)
1 | CC(C)C[C@H](NC(=O)[C@@H]1COCCCCCC(=O)N2CC(F)(F)C[C@H]2C(=O)N1)C(=O)[C@@]1(C)CO1 | 238 nM | > 10000 nM | > 10000 nM |  |  |  | 
2 | CC(C)C[C@H](NC(=O)[C@@H]1COCCCCCC(=O)N2CC[C@H]2C(=O)N1)C(=O)[C@@]1(C)CO1 | 261 nM | > 10000 nM | > 10000 nM |  |  |  | 
3 | CC(C)C[C@H](NC(=O)[C@@H]1COCCCCCC(=O)N2C[C@H](F)C[C@H]2C(=O)N1)C(=O)[C@@]1(C)CO1 | 2130 nM | > 10000 nM | > 10000 nM | > 10000 nM |  |  | 
4 | CC(C)C[C@H](NC(=O)[C@@H]1COCCCCCCC(=O)N2CCC[C@H]2C(=O)N1)C(=O)[C@@]1(C)CO1 | 563 nM | > 10000 nM | 4640 nM |  |  |  | 
5 | CC(C)C[C@H](NC(=O)[C@@H]1COCCCCCC(=O)NCC(=O)N2CCC[C@H]2C(=O)N1)C(=O)[C@@]1(C)CO1 | 69.4 nM | > 10000 nM | > 10000 nM |  | > 10000 nM | > 10000 nM | 
6 | C[C@]1(C(=O)[C@H](CC2CCCCC2)NC(=O)[C@@H]2COCCCCCC(=O)N3CCC[C@H]3C(=O)N2)CO1 | 523 nM | 5770 nM | > 10000 nM |  |  |  | 
7 | CC(C)C[C@H](NC(=O)[C@@H]1COCCCCCCC(=O)NCC(=O)N2CCC[C@H]2C(=O)N1)C(=O)[C@@]1(C)CO1 | 65.6 nM | > 10000 nM | > 10000 nM |  | > 10000 nM | > 10000 nM | 
8 | CC(=O)NCC(=O)N1CCC[C@H]1C(=O)N[C@@H](Cc1ccccc1)C(=O)N[C@@H](CC(C)C)C(=O)[C@@]1(C)CO1 |  |  | > 10000 nM |  |  |  | 
9 | C[C@]1(C(=O)[C@H](Cc2ccccc2)NC(=O)[C@@H]2COCCCCCC(=O)N3CCC[C@H]3C(=O)N2)CO1 | 251 nM | > 10000 nM | > 10000 nM |  |  |  | 
10 | CC(C)C[C@H](NC(=O)[C@H](Cc1ccccc1)NC(=O)[C@@H]1CCCN1C(=O)CNC(=O)c1cnccn1)C(=O)[C@@]1(C)CO1 |  |  | > 10000 nM |  |  |  | 
11 | CC(C)C[C@H](NC(=O)[C@@H]1COCCCCCCCC(=O)N2CCC[C@H]2C(=O)N1)C(=O)[C@@]1(C)CO1 | 158 nM | > 10000 nM | > 10000 nM |  |  |  | 
12 | CC(C)C[C@H](NC(=O)[C@@H]1Cc2ccc(cc2)OCCCCCCC(=O)N2CCC[C@H]2C(=O)N1)C(=O)[C@@]1(C)CO1 | 423 nM | > 10000 nM | > 10000 nM |  |  |  | 
13 | CC(C)C[C@H](NC(=O)[C@@H]1COCCCCCC(=O)N2CCCC[C@H]2C(=O)N1)C(=O)[C@@]1(C)CO1 | 1240 nM | > 10000 nM | > 10000 nM |  |  |  | 
14 | CC(C)C[C@H](NC(=O)[C@@H]1COCCCCCC(=O)N2CCC[C@@]2(C)C(=O)N1)C(=O)[C@@]1(C)CO1 | 4580 nM | > 10000 nM | > 10000 nM |  |  |  | 
15 | C[C@]1(C(=O)[C@H](CC2CCCCC2)NC(=O)[C@@H]2Cc3ccc(cc3)OCCCCCCCC(=O)N3CCC[C@H]3C(=O)N2)CO1 | 168 nM | 2690 nM | 5000 nM |  |  |  | 
16 | CC(C)C[C@H](NC(=O)[C@@H]1COCCCCCC(=O)N2CCC[C@H]2C(=O)N1)C(=O)[C@@]1(C)CO1 | 413 nM | > 10000 nM | 1080 nM | 1500 nM | 35.8 nM | 147 nM | 4.1
17 | CC(C)C[C@H](NC(=O)[C@@H]1Cc2ccc(cc2)OCCCCCCCCC(=O)N2CCC[C@H]2C(=O)N1)C(=O)[C@@]1(C)CO1 | 414 nM | 342 nM | 5000 nM | 414 nM |  |  | 
18 | CC(C)C[C@H](NC(=O)[C@@H]1Cc2ccc(cc2)OCCCCCCCC(=O)N2CCC[C@H]2C(=O)N1)C(=O)[C@@]1(C)CO1 | 129 nM | 1520 nM | 4770 nM | 715 nM | 33.9 nM | 161 nM | 4.7
